FAS-TE inh: FAS thioesterase domain inhibitors, primary screen, biochemical, fluorescence intensity, uHTS; inhibition, % at 15 µM; AID 602261, 2012; recombinant FAS-TE, OMFH fluorogenic substrate, fluorescence endpoint; actives 0.67% (n = 360,000); Fatty acid synthase (Homo sapiens), P49327;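 active = compounds whose normalised, plate-corrected inhibition of enzyme fluorescence in the single-dose primary screen is 50% or more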
CendR NRP1 mod: modulators of CendR peptide binding to NRP-1, primary screen, biochemical, fluorescence polarization, uHTS. FAM-RPARPAR peptide binding to NRP-1. Neuropilin-1 (Homo sapiens), O14786. inhibition, % at 25 µM. actives 0.85% (n = 360,000);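 active = inhibition or corrected inhibition above about 18%, plus a signal ratio from 0.5 to 1.5, limit read from the data, passing the limit was not always enough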
ADAM17 inh: ADAM17 inhibitors, primary screen, biochemical, QFRET; actives 0.83% (n = 370,000); recombinant ADAM17, EDANS/DABCYL FRET peptide cleavage; Disintegrin and metalloproteinase domain-containing protein 17 (Homo sapiens), P78536; AID 720648, 2013; inhibition, % at 6.95 µM;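 active = inhibition above the mean of compounds lying between control limits plus 3 SD, set per campaign, cut at about 8.5% in these data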
ADAM10 inh: human ADAM10 inhibitors, primary screen, biochemical, QFRET, HTS. recombinant ADAM10, EDANS/DABCYL FRET peptide cleavage, 3 h. AID 720582, 2013. actives 0.62% (n = 370,000). inhibition, % at 7 µM. Disintegrin and metalloproteinase domain-containing protein 10 (Homo sapiens), O14672;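 active = inhibition above a per-campaign cutoff equal to the mean of compounds falling between control-based bounds plus 3 SD, cut at about 20% in these data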
Arrestin-AP2 inh: inhibitors of beta-arrestin/AP2 binding, primary screen, biochemical, GPCR trafficking, flow cytometry; beta-arrestin 1 C-terminal peptide binding to AP2 beta2-adaptin appendage (human); FITC-arrestin peptide / GST-AP2 beads; AP2 beta2 appendage carries R879A mutation; inhibition, % at 10 µM; actives 0.31% (n = 340,000);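 active = inhibition above a set limit, near 3 SD of compounds lacking own fluorescence, cut at about 54% in these data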
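System: GST-AP2 R879A glutathione beads. Medium: PBS with 0.05% Tween 20 and 0.1% BSA. Also added: FITC-arrestin peptide, 50 nM. Incubation: 12 min plus 1 h, RT. Measured by: high-throughput flow cytometry of beads, ex 488, em 535 nm. Evaluation: percent drop in bead-associated FITC signal.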
CaV13 ICDI inh: Disruptors of the CACNA1D IQ motif to Ca2+-dependent inactivation inhibitor domain association, primary screening, Förster resonance energy transfer in intact living …. actives 0.098% (n = 340,000). AID 743397. inhibition, % at 12.3 µM. HEK cells, CFP/YFP FRET ICDI-IQ, plate reader, 10 min; percent FRET-ratio fall versus neutral wells;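 active = mean replicate inhibition of at least 30% and at least 1% of replicates passing that level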
Arr-AP2 CP1: inhibitors of arrestin peptide binding to AP2, confirmation, biochemical, cherry pick 1, flow cytometry beads; shares compounds with Arrestin-AP2 inh; GST-AP2 beads, FITC arrestin peptide binding; GST-fused beta2-adaptin appendage, R879A mutant; inhibition, % at 10 µM; actives 2% (n = 1,300); AID 504908, 2011;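 active = inhibition above a set limit, roughly 3 SD of non-fluorescent compound noise, cut at about 38% in these data; inactive = inhibition at or below that limit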;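 also: loss of bead fluorescence from 50 nM FITC arrestin peptide bound to appendage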
Target sequence (P63010 whole entry, looked up, the tested form may be a part, one chain of several): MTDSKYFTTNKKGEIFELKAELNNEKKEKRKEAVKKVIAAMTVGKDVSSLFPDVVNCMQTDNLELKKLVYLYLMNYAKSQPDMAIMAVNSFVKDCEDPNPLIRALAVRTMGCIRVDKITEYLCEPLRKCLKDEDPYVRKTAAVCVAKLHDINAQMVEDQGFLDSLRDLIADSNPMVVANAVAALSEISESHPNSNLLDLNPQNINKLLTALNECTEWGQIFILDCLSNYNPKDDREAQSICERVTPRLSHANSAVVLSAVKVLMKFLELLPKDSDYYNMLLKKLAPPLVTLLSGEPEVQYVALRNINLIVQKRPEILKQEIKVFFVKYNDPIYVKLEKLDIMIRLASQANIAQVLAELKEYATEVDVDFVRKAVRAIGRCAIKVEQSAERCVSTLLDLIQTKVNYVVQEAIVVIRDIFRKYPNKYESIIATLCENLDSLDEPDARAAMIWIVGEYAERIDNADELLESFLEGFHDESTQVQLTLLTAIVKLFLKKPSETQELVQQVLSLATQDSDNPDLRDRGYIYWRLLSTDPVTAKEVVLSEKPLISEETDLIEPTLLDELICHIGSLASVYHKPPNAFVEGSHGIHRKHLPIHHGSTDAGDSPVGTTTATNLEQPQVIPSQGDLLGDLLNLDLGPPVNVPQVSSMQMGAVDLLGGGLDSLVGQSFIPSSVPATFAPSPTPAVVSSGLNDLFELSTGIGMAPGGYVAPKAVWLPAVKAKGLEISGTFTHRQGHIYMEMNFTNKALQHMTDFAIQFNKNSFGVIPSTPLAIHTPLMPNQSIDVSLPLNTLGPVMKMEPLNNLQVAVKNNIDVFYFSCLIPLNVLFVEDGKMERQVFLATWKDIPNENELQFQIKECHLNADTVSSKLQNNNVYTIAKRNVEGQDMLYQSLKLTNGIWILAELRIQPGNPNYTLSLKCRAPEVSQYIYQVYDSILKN
GST-FITC bead: GST-fluorescein capture on glutathione beads, confirmation, artefact control for arrestin-AP2 inhibitor project, biochemical, cherry pick 1, flow cytometry; shares compounds with Arrestin-AP2 inh; GST-fluorescein binding to GSH beads, fluorescence, counter-screen; inhibition, % at 10 µM; actives 2% (n = 1,300); AID 588338, 2011;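 active = inhibition above 50%, about 3 SD of the inhibition seen with non-fluorescent compounds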;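 also: fluorescein maleimide labelled GST captured on 4 micron glutathione beads; higher means more loss of bead fluorescence from quenching or blocked binding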
Each line names hits and unclear results; the compound was inactive in the other large screens (follow-up assays come after a bar, where shown). A selection: hits, their analogues and other compounds. The true share with any hit is near 2.9%.

COc1ccccc1NS(=O)(=O)c1ccc(N/N=C/c2ccccc2OCC(=O)O)c([N+](=O)[O-])c1	none
COc1cc(OC)cc(C(=O)NC(C(=O)NNC(=O)c2ccc(C)cc2)C(C)C)c1 (stereo not given)	Arrestin-AP2 inh 63 | Arr-AP2 CP1 inactive | GST-FITC bead inactive
CSc1ccc(-c2nnn(Cc3ccc(Br)cc3)n2)cc1	none
COc1ccc(C(=O)C(=O)N2CCN(c3ccc(C)cc3)CC2)cc1OC	none (no result: FAS-TE inh, Arrestin-AP2 inh)
N#Cc1cn(-c2ccccc2)nc1C(=O)c1ccccc1	Arrestin-AP2 inh 83.0 | Arr-AP2 CP1 inactive | GST-FITC bead inactive
CC(C)Sc1cc(N2CCOCC2)nc(-c2ccc(Cl)cc2)n1	none (no result: CaV13 ICDI inh)
CC(=O)c1ccc2c3c(cccc13)CC2	none
COC(=O)c1ccccc1NC(=O)COC(=O)c1ccccc1N=Nc1ccc(N(C)C)cc1	none
O=C(Cn1cc(C(F)(F)F)ccc1=O)N1CCc2ccccc21	Arrestin-AP2 inh 65.3 | Arr-AP2 CP1 inactive | GST-FITC bead inactive
CCCCCCCCCCCCNC[C@@H]1CSCCS(=O)(=O)N1	none (no result: FAS-TE inh, CendR NRP1 mod, Arrestin-AP2 inh)
Cc1ccc(-c2noc(-c3ccccc3C(=O)N3CCCC3)n2)cc1	none
O=C(CSc1nc(O)c(C(c2ccccc2)c2ccccc2)c(=O)[nH]1)N1CCOCC1	Arrestin-AP2 inh 67.8 | Arr-AP2 CP1 inactive | GST-FITC bead inactive
Cc1ccc(-c2ccc(C(=O)NCc3ccccc3)o2)c2ccccc12	none
O=C(NCc1ccco1)C12CN(Cc3ccccc3)CC1C(c1ccc([N+](=O)[O-])cc1)=NO2 (stereo not given)	none
Cc1c(C(=O)NCCN2CCCC(O)C2)oc2c(F)cccc12 (stereo not given)	Arrestin-AP2 inh 57.5 (no result: CaV13 ICDI inh) | Arr-AP2 CP1 inactive | GST-FITC bead inactive
Oc1ccc(C(=Nc2ccccc2)c2ccccc2)c(O)c1	none
CCOc1ccc(NC(=O)Nc2cnccn2)cc1	none | Arr-AP2 CP1 inactive | GST-FITC bead inactive
COc1ccc(N2CCN(C(=O)NCc3cccc(OC)c3)CC2)cc1	none
NC(c1csc(Nc2ccccn2)n1)c1ccccc1Cl (stereo not given)	none (no result: Arrestin-AP2 inh)
Cc1cc(OCC(=O)Nc2ccccn2)c2c(C)cc(=O)oc2c1	none
CCCCCc1nc2sc3c(c2c(=O)n1N)CCC3	Arrestin-AP2 inh 97 (no result: CaV13 ICDI inh) | Arr-AP2 CP1 inactive | GST-FITC bead inactive
O=C(Nc1cc(Cl)ccc1Oc1ccccc1)c1ccc(F)cc1	Arrestin-AP2 inh 61.2 | Arr-AP2 CP1 inactive | GST-FITC bead inactive
O=C(Nc1ccc(OC(F)F)cc1)c1cc(S(=O)(=O)N2CCOCC2)ccc1N1CCCC1	none | Arr-AP2 CP1 inactive | GST-FITC bead inactive
COc1cc2c(cc1NC(=O)Nc1ccccc1)oc1ccccc12	none | Arr-AP2 CP1 inactive | GST-FITC bead inactive
CC1CN(C(=O)c2ccc(NS(=O)(=O)c3ccc(F)c(F)c3)cc2)CC(C)O1 (stereo not given)	Arrestin-AP2 inh 56.2 | Arr-AP2 CP1 inactive | GST-FITC bead inactive
COCCNc1nc2ccccc2nc1NS(=O)(=O)c1ccc(C)cc1C	Arrestin-AP2 inh 104.7 (no result: CaV13 ICDI inh) | Arr-AP2 CP1 inactive | GST-FITC bead inactive
CCc1ccccc1NC(=O)Nc1cccn(Cc2ccc(F)cc2)c1=O	Arrestin-AP2 inh 58.2 | Arr-AP2 CP1 inactive | GST-FITC bead inactive
CCN(CC)C(=O)c1cccc(NC(=O)C2=COCCO2)c1	Arrestin-AP2 inh 68 | Arr-AP2 CP1 inactive | GST-FITC bead inactive
O=C(Nc1ccccc1)c1nn(-c2ccccc2)c(=O)cc1C(F)(F)F	Arrestin-AP2 inh 101.4 | Arr-AP2 CP1 inactive | GST-FITC bead inactive
CC(OC(=O)c1ccc2ncsc2c1)C(=O)N(C)C1CCCCC1 (stereo not given)	Arrestin-AP2 inh 60.0 | Arr-AP2 CP1 inactive | GST-FITC bead inactive
CCSc1nnc(NC(=O)C2CSC3(C)CCC(=O)N23)s1 (stereo not given)	Arrestin-AP2 inh 60 | Arr-AP2 CP1 inactive | GST-FITC bead inactive
C[C@@H]1CN([C@@H](C)CO)C(=O)c2cc(NC(=O)c3ccccc3)ccc2O[C@@H](C)CCCCO[C@@H]1CN(C)S(=O)(=O)c1ccc(F)cc1	none (no result: Arrestin-AP2 inh)
Nc1[nH]c(C(=O)c2ccccc2)c(-c2ccccc2Cl)c1C(=O)c1ccccc1	none (no result: Arrestin-AP2 inh)
CN(CCc1ccccc1)C(=O)c1ccc(NC(=O)Cc2ccc(NC(=O)C3CCCN(C(=O)CCc4ccccc4)C3)cc2)cc1 (stereo not given)	none
Cc1nn(-c2ccccn2)c2c1C(c1ccsc1)C1=C(CCCC1=O)N2 (stereo not given)	Arrestin-AP2 inh 105.4 (no result: CaV13 ICDI inh) | Arr-AP2 CP1 inactive | GST-FITC bead inactive
CSc1ccccc1C(=O)Nc1ccc(C)c(C)c1	Arrestin-AP2 inh 54.4 | Arr-AP2 CP1 inactive | GST-FITC bead inactive
N#CCC[C@@H]1CC[C@]2(CCCN(C(=O)C3CCCC3)C2)O1	none (no result: FAS-TE inh, CendR NRP1 mod, Arrestin-AP2 inh, CaV13 ICDI inh)
Cc1ccc(CSCC(=O)N(CCC(C)C)c2c(N)n(Cc3ccccc3)c(=O)[nH]c2=O)cc1	none
CCOC(=O)c1ccc(NC(=O)c2nc[nH]c2C(=O)N[C@H](C)c2ccccc2)cc1	none
COc1cc2c(cc1NC(=O)C(C)Sc1ccc(C)cc1)oc1ccccc12 (stereo not given)	none | Arr-AP2 CP1 inactive
CCOc1ccc(C(=O)NC(=S)Nc2ncccc2C)cc1[N+](=O)[O-]	Arrestin-AP2 inh 58.4 | Arr-AP2 CP1 inactive | GST-FITC bead inactive
CC(C)OCCCNC(=O)CN1CCN(Cc2ccc(Cl)cc2)C1=O	none
CCCN(C)C1CN(Cc2cn(Cc3cccc(Cl)c3)nn2)S(=O)(=O)C1 (stereo not given)	none (no result: Arrestin-AP2 inh)

Source: PubChem BioAssay (several laboratories)
